Results from ChEMBL document CHEMBL1212858, “New bioactive halenaquinone derivatives from South Pacific marine sponges of the genus Xestospongia” (Bioorg Med Chem, 2010).
pIC50: −log10 of the molar value. Counter-ions that a name gives are not always drawn.

What was measured:
[1] = biological target: Protein farnesyltransferase (Homo sapiens, UniProt P49354+P49356); assay: Inhibition of human FTase after 15 mins by fluorimetric analysis; type: protein-complex assay
Procedure, shortened: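 Partially purified human FTase (1.5 mg/mL, 5 µL per 1 mL peptide solution) with dansyl-GCVLS peptide in Tris/HCl pH 7.5 buffer with DTT, MgCl2, ZnCl2 and 0.18% octyl-D-glucopyranoside in place of CHAPS. Inhibitors added from DMSO; started with farnesyl pyrophosphate (10 µM stock). Fluorescence (ex 340/em 486 nm) read 15 min at 30 °C; duplicates, run twice.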

Phospholipase A2 = biological target: T1, Phospholipase A2 (Apis mellifera, UniProt P00630); assay: Inhibition of bee venom phospholipase A2 after 5 mins by spectrophotometric analysis
T1 sequence (P00630 whole entry): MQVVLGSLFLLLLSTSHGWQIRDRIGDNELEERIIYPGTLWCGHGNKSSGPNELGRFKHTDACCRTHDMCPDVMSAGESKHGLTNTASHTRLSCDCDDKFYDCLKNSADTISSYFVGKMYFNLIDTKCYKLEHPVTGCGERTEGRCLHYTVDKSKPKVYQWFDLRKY
Procedure, shortened: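 Colorimetric assay with Apis mellifera venom PLA2, added as 2 µL of a 1 mg/mL […]. Test material in DMSO was preincubated with the enzyme for 1 h at 25 °C. Substrate solution was then added: L-α-phosphatidylcholine 3.5 mM, phenol red 0.055 mM, NaCl 100 mM, CaCl2 10 mM, Triton 7 mM, pH 7.6. Absorbance at 550 nm was read at 0 and 5 min, in duplicate. Manoalide as positive control.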

Plasmodium falciparum [2] = assay: Antiplasmodial activity against chloroquine-sensitive Plasmodium falciparum 3D7 after 48 hrs; type: functional, organism-based; settings: 3D7, 48 h
Procedure, shortened: (§1)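 Ring-stage P. falciparum cultures synchronised by magnetic purification plus D-sorbitol lysis. Compounds from a 10 mg/mL DMSO mother solution were serially diluted in culture medium and incubated 48 h with parasitised erythrocytes (2% haematocrit, 1% parasitaemia). Growth was followed by 3H-hypoxanthine incorporation (9.25 kBq/well). IC50 was read graphically from inhibition–concentration plots. Triplicates, three independent experiments; chloroquine as positive control.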

Plasmodium falciparum [3] = assay: Antiplasmodial activity against chloroquine-resistant Plasmodium falciparum FcB1 after 48 hrs; type: functional, organism-based; settings: FcB1/Columbia; procedure, shortened: as §1
[4] = Inhibition of Saccharomyces cerevisiae FTase after 15 mins by fluorimetric analysis
Procedure, shortened: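 Partially purified recombinant yeast FTase (2.2 mg/mL, 0.1 mL per 7.0 mL peptide solution) with dansyl-GCVLS peptide in 53 mM Tris/HCl pH 7.5, 5.8 mM DTT, 6 mM MgCl2, 12 µM ZnCl2, 0.09% CHAPS. Inhibitors added from DMSO; started with farnesyl pyrophosphate (10 µM stock). Fluorescence (ex 340/em 486 nm) followed 15 min at 30 °C; duplicates, run twice.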

Vero = assay: Cytotoxicity against african green monkey Vero cells assessed as inhibition of [3H]hypoxanthine incorporation after 48 hrs; type: cell-based; settings: Chlorocebus sabaeus
Procedure, shortened: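 VERO cells (10^5 cells/well) exposed 48 h to serial dilutions in culture medium of a 10 mg/mL DMSO mother solution; growth inhibition by 3H-hypoxanthine incorporation (9.25 kBq/well). Highest concentration tested 20 µg/mL. IC50 read graphically from inhibition-versus-concentration plots; triplicates on three independent occasions, mean ± SEM (n = 3). Doxorubicin positive control.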

[5] = Selectivity ratio of IC50 for african green monkey (Cercopithecus aethiops) Vero cells to IC50 for chloroquine-resistant Plasmodium falciparum FcB1; type: ADME, cell-based; settings: read-out: Ratio IC50
Procedure, shortened: (§2)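 Compounds were serially diluted from a 10 mg/mL DMSO stock into medium and added to VERO cells (10^5 cells/well) or to synchronised ring-stage P. falciparum (2% haematocrit, 1% parasitaemia). Read-out was 3H-hypoxanthine incorporation, with IC50 read graphically. Triplicates, three independent times; doxorubicin and chloroquine as controls.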

[6] = Selectivity ratio of IC50 for african green monkey (Cercopithecus aethiops) Vero cells to IC50 for chloroquine-sensitive Plasmodium falciparum 3D7; type: ADME, cell-based; settings: read-out: Ratio IC50; procedure, shortened: as §2

Compound `C[C@@]12CC[C@H](O)[C@@H]3COC(=C31)C(=O)c1cc3c(cc12)C(=O)CC[C@@H]3O` [TETRAHYDROHALENAQUINONE A] has a pIC50 [1] of less than 4.52, a pIC50 (Phospholipase A2) of 3.22 and a pIC50 (Plasmodium falciparum [2]) of less than 4.54. For the same compound, the pIC50 (Plasmodium falciparum [3]) was less than 4.54, the pIC50 [4] was less than 4.52 and the pIC50 (Vero) was less than 4.24.

`C[C@@]12CC[C@H](O)[C@@H]3COC(=C31)C(=O)c1cc3c(cc12)C(O)CCC3=O` (stereo partly specified) [XESTOSAPROL A] showed a pIC50 [1] of less than 4.52, a pIC50 (Phospholipase A2) of 3.00 and a pIC50 (Plasmodium falciparum [2]) of less than 4.54. For the same compound, the pIC50 (Plasmodium falciparum [3]) was less than 4.54, the pIC50 [4] was less than 4.52 and the pIC50 (Vero) was less than 4.24.

`C[C@@]12CCC(=O)c3coc(c31)C(=O)c1cc3c(cc12)C(=O)C1=C(C3=O)S(=O)(=O)CCN1` [3-KETOADOCIAQUINONE A] gave a selectivity ratio [5] of 5, a pIC50 [1] of 5.38 and a pIC50 (Phospholipase A2) of 3.85. For the same compound, the pIC50 (Plasmodium falciparum [2]) was 5.78, the pIC50 (Plasmodium falciparum [3]) was 5.97 and the selectivity ratio [6] was 5. For the same compound, the pIC50 [4] was 5.83 and the pIC50 (Vero) was less than 4.35.

For `C[C@@]12CCC(=O)c3coc(c31)C(=O)c1cc3c(cc12)C(=O)C1=C(NCCS1(=O)=O)C3=O` [3-KETOADOCIAQUINONE B], the selectivity ratio [5] was 5, the pIC50 [1] was 5.03 and the pIC50 (Phospholipase A2) was 3.98. For the same compound, the pIC50 (Plasmodium falciparum [2]) was 5.39, the pIC50 (Plasmodium falciparum [3]) was 5.41 and the selectivity ratio [6] was 5. For the same compound, the pIC50 [4] was 5.43 and the pIC50 (Vero) was less than 4.35.

Compound `C[C@@]12CCC(=O)c3coc(c31)C(=O)c1cc3c(O)ccc(OS(=O)(=O)O)c3cc12` [HALENAQUINOL SULFATE SODIUM] has a pIC50 [1] of 4.67, a pIC50 (Phospholipase A2) of 3.00 and a pIC50 (Plasmodium falciparum [2]) of less than 4.62. It also gave a pIC50 (Plasmodium falciparum [3]) of less than 4.62, a pIC50 [4] of 4.79 and a pIC50 (Vero) of less than 4.32.

With `CC1=CCCC2(C)C1=C(O)C(=O)c1cc3c(cc12)C(=O)C=CC3=O` (stereo unspecified) [ORHALQUINONE] the selectivity ratio [5] was 5, the pIC50 [1] was 6.39 and the pIC50 (Phospholipase A2) was 2.80. The pIC50 (Plasmodium falciparum [2]) was 4.96, the pIC50 (Plasmodium falciparum [3]) was 5.04 and the selectivity ratio [6] was 5. The pIC50 [4] was 6.40 and the pIC50 (Vero) was less than 4.21.

For `COc1cccc2c1C(=O)c1c(O)c3c(c(O)c1C2=O)C[C@@](O)(C(=O)CO)C[C@@H]3O[C@H]1C[C@H](N)[C@H](O)[C@H](C)O1` [DOXORUBICIN], the pIC50 (Vero) was 5.29.

With `CO[C@]12OC(O)C3=C1[C@@](C)(CCC3=O)c1cc3c(OS(=O)(=O)O)ccc(O)c3cc1C2=O` (stereo partly specified) [XESTOSAPROL C METHYLACETAL] the pIC50 [1] was 5.36, the pIC50 (Phospholipase A2) was 3.24 and the pIC50 (Plasmodium falciparum [2]) was less than 4.68. For the same compound, the pIC50 (Plasmodium falciparum [3]) was less than 4.68, the pIC50 [4] was 5.17 and the pIC50 (Vero) was less than 4.38.

Work on `CC1=C(CC/C(C)=C/CCC2=CC[C@H](C3=CC(=O)O[C@H]3O)O[C@H]2O)C(C)(C)CCC1` [MANOALIDE] yielded a pIC50 (Phospholipase A2) of 6.30.

Compound `C[C@@]12CCC(=O)c3coc(c31)C(=O)c1cc3c(cc12)C(=O)C=CC3=O` [HELENAQUINONE] has a pIC50 [1] of 6.03, a pIC50 (Phospholipase A2) of 5.43 and a pIC50 (Plasmodium falciparum [2]) of less than 4.52. For the same compound, the pIC50 (Plasmodium falciparum [3]) was less than 4.52, the pIC50 [4] was 5.80 and the pIC50 (Vero) was less than 4.22.
